Exocytosis inh: LAMP-1 surface exposure blockers, TALL-104 cells – cell-based, flow cytometry, MLPCN library, primary screen; TALL-104 LAMP-1 surface exposure; cells stimulated with thapsigargin and PMA; hit rate 0.66% among 360,000; AID 651702, 2012; inhibition, % at 10 µM;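 active = inhibition above about 55%, limit read from the data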
ABHD5 PLIN5 PPI: ABHD5-PLIN5 interaction inhibitors, primary screen, cell lysate, split luciferase complementation, luminescence; inhibition, % at 4 µM; hit rate 0.78% among 360,000; Perilipin-5 (Homo sapiens) + 1-acylglycerol-3-phosphate O-acyltransferase ABHD5 (Homo …; Split G. princeps luciferase complementation, 4 h;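 active = inhibition above the mean inhibition across every tested compound plus 3 SD, cut at about 22% in these data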;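 also: 0% = DMSO only wells and the 100% control is not disclosed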
Target sequence (Q00G26 whole entry, looked up): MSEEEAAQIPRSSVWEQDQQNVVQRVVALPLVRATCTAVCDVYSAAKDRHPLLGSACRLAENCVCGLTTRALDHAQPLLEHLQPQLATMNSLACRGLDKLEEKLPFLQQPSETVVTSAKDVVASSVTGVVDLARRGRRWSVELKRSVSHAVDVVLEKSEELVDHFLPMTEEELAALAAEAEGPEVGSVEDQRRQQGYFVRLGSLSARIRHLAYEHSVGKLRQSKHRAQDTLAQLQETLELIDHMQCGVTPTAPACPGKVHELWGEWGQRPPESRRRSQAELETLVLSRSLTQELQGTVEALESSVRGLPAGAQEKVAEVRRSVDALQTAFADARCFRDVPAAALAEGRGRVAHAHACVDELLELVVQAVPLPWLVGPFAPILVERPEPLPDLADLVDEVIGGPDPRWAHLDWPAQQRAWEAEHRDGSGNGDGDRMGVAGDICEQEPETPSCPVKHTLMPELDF
Target sequence (Q8WTS1 whole entry, looked up): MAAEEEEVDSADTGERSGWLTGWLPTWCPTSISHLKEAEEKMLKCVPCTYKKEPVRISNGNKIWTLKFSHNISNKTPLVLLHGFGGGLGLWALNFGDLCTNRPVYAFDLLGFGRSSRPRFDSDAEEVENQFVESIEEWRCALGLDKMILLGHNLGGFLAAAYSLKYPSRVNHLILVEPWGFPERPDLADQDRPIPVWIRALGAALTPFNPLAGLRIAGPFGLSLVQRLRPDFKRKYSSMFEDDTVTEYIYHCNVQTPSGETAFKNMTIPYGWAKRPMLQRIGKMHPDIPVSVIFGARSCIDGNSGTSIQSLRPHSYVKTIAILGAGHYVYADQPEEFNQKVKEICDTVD
CHOP UPR activ: activators of apoptotic CHOP UPR arm, primary screen, cell-based, CHO-CHOP luciferase reporter, luminescence, uHTS; UPR activation; percent of tunicamycin response over DMSO baseline; activation, % at 10 µM; hit rate 0.34% among 330,000; AID 449763, 2010;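 active = at 10 µM dose, activation of 40% or more, normalized to positive control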;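 also: 100% = tunicamycin at 10 µg/mL and 0% = DMSO alone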
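Test system: CHO-CHOP cells, stable luciferase reporter of PERK-eIF2a-CHOP signalling | Quantity: 500 CHO-CHOP cells per well | Buffer or medium: F12 plus 10% serum | Compound dosing: 10 µM single point, 0.5% DMSO | Schedule: 6 h compound treatment, 37 °C | Signal: Luciferase luminescence | Control set: Tunicamycin high control, DMSO low control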
Mdm2 MdmX PPI: inhibitors of human Mdm2-MdmX association, primary screen, cell-based, luminescence, split luciferase, SaOS-2, uHTS; Protein Mdm4 (Homo sapiens) + E3 ubiquitin-protein ligase Mdm2 (Homo sapiens), …; SaOS-2 split-luciferase Mdm2/MdmX complementation; inhibition, % at 8 µM; hit rate 3% among 330,000; AID 485346, 2010;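 active = inhibition of at least 50% at 8 µM in the primary screen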
UPR XBP1 act: activators of adaptive XBP1 UPR arm, primary screen, cell-based, CHO-XBP1 luciferase reporter, luminescence, uHTS | IRE1-XBP1 UPR activation; percent of tunicamycin response, DMSO as zero | activation, % at 20 µM | hit rate 0.33% among 330,000 | AID 463104, 2010;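 active = versus positive control, 20 µM dose yields 30% or more activation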;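 also: 100% = tunicamycin at 10 µg/mL and 0% = DMSO only wells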
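Material: CHO-XBP1 cells stably carrying IRE1-XBP1-driven luciferase reporter / Amount: 1000 cells per well / Compound: 20 µM, 1% DMSO / Times: 6 h treatment, 37 °C / Detection: luciferase luminescence / Measure: % activation of reporter signal versus tunicamycin and DMSO controls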
Granule exo CP1: inhibitors of lytic granule exocytosis, confirmation, TALL-104 cells, flow cytometry, Cherry Pick01; shares compounds with Exocytosis inh; LAMP-1 externalization; stimulated with PMA plus thapsigargin; inhibition, % at 10 µM; hit rate 11% among 1,500; AID 651954, 2012; in the data active = inhibition above about 60%;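 also: 0% = stimulated vehicle wells and 100% = unstimulated wells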
Numbers without * were called inactive; x = no result shown. Only some compounds are listed: those with a hit (about 4% of all), similar ones and a draw of the others.

SMILES | Exocytosis inh | ABHD5 PLIN5 PPI | CHOP UPR activ | Mdm2 MdmX PPI | UPR XBP1 act | Granule exo CP1
COC(=O)c1ccc2nc(-c3ccc(F)cc3)c(Cc3cccc(F)c3)n2c1 | 3.5 | -6.7 | x | x | x | x
CN(Cc1ccccc1O)CC1CCCN(CCc2ccc(Cl)cc2)C1 (configuration not stated) | 68.6* | 0.0 | -0.3 | 41.9 | -4.1 | -11.7
Cn1cnc([N+](=O)[O-])c1SCC(=O)NN | -2.3 | 0.5 | -0.1 | 3.8 | 0.0 | x
Cc1ccc(Br)cc1S(=O)(=O)N1CCN(c2ccccc2)CC1 | 66.3* | 2.2 | 0.0 | 2.9 | -6.8 | -1.1
COc1ccc(/C=C/c2ccc3cccc(O)c3n2)cc1Br | -10.2 | -13.7 | 5.8 | 4.0 | -1.0 | x
CC(C)CCNc1nc2ccccc2nc1NS(=O)(=O)c1cccs1 | -3.7 | 11.2 | -0.6 | -17.7 | -1.4 | x
CCOc1ccc(NC(=O)CN(C)C(=O)c2cc(S(=O)(=O)N3CCCCC3)ccc2Cl)cc1OCC | 2.7 | 1.7 | 0.8 | 4.6 | -1.3 | x
Fc1ccccc1CNc1nc(-c2cccnc2)nc2ccccc12 | 80.6* | 11.1 | -1.0 | 1.0 | -1.3 | -9.9
CCOC(=O)C1=C(C)N=c2s/c(=C\c3ccc(OC(C)=O)c(OCC)c3)c(=O)n2C1/C=C/c1ccccc1 (configuration not stated) | -0.9 | -22.2 | -0.6 | 27.4 | 7.1 | x
O=C(c1ccccc1)c1ccc2c(c1)OCCOCCOCCOCCO2 | 71.6* | -0.7 | -0.3 | 9.7 | -0.8 | -5.2
O=C(CCN1CCc2ccccc2CC1)c1ccc2c(c1)OCCO2 | 100.8* | 20.4 | 14.7 | 16.0 | -6.8 | 78.1*
O=C(CN1CCC(C(=O)c2ccc3c(c2)OCCO3)CC1)Nc1ccccc1C(F)(F)F | 88.5* | -0.3 | 2.6 | 2.9 | 2.8 | -3.0
CCOC(=O)c1c(-c2ccc(OC)cc2)oc2ccc(O)cc12 | 63.4* | -6.5 | 0.0 | 9.5 | 1.9 | -11.8
Cc1ccc(S(=O)(=O)N2CCN(C(=S)NCc3ccc4c(c3)OCO4)CC2)cc1 | 74.9* | 0.1 | -1.8 | 27.5 | -1.9 | -3.8
CCOc1ccc(OCC(=O)c2c(O)c3ccccc3oc2=O)cc1 | 0.2 | 10.2 | 0.6 | 7.3 | 0.5 | x
CCN(CC)S(=O)(=O)c1ccc(Oc2ccccc2OC)cc1 | 68.8* | -3.4 | 0.9 | 7.8 | 0.8 | -3.3
O=C(NC(=O)N1CCN(c2ccccc2F)CC1)c1ccccc1 | -5.3 | -2.3 | -1.1 | 8.6 | -3.5 | x
O=P(c1ccccc1)(c1ccccc1)C(O)c1ccc(Br)cc1 (configuration not stated) | 59.6* | 0.2 | 1.8 | -2.1 | -0.1 | -12.4
O=C(NCc1ccncc1)C(=O)Nc1nc(C23CC4CC(CC(C4)C2)C3)cs1 | 77.0* | -5.7 | 1.3 | 22.0 | 9.6 | -0.9
O=C(NNC1=NCCC1)C1CC1 | -4.0 | -1.0 | 0.0 | 15.8 | 2.4 | x
COC(=O)[C@H](Cc1c[nH]c2ccccc12)NC(=O)CCCc1c[nH]c2ccccc12 | 74.2* | 7.2 | 3.4 | 2.1 | -4.0 | -11.9
COc1ccc(C(=O)CSc2cc(C)nc(SCC(=O)c3ccc(C)cc3)n2)cc1 | 55.6* | 0.2 | -1.8 | 13.2 | -2.7 | -12.2
OC(c1ccccc1)(c1ccccc1)C1CCN(CCCOc2ccc3c(c2)CCCC3)CC1 | 62.0* | 0.9 | x | x | x | 5.2
O=C(Cn1nnc2ccccc21)Nc1ccccc1[N+](=O)[O-] | 2.2 | -4.2 | 0.0 | -6.1 | -0.2 | x
O=C(N/N=C/c1ccco1)c1ccc2nc[nH]c2c1 | -0.5 | -5.9 | 1.2 | -4.7 | 1.6 | x
SMILES | Exocytosis inh | ABHD5 PLIN5 PPI | CHOP UPR activ | Mdm2 MdmX PPI | UPR XBP1 act | Granule exo CP1
O=S(=O)(NCCc1cccs1)c1ccc(Br)cc1 | 4.1 | -5.9 | -2.2 | 1.8 | 1.7 | x
O=C(COc1ccc(F)cc1Cl)Nc1cccc(S(=O)(=O)N2CCCCCC2)c1 | -1.1 | 6.1 | 0.3 | 18.4 | -0.5 | x
Cc1ccc(NC(=O)C(=O)Nc2ccc(C)cn2)nc1 | 14.2 | -2.4 | 3.8 | -14.1 | 1.0 | x
Cc1ccc(OCC(=O)Nc2nc(-c3ccccn3)cs2)c(C)c1 | 0.4 | 2.5 | 2.0 | 42.6 | 0.2 | x
Oc1ccc(-c2csc(Nc3ccc4c(c3)OCO4)n2)c(O)c1 | -5.3 | -19.1 | x | x | x | x
Cc1c(C)n(-c2ccccc2)c2ncnc(NCCN(C)C)c12 | 65.3* | 6.4 | -0.4 | 18.6 | -1.3 | -10.2
Cc1cc(-c2csc3ncnc(N4CCN(C)CC4)c23)cc(C)c1C | 96.2* | -0.6 | 3.5 | 36.1 | 1.8 | 1.2
Cc1ccc(C(NC(=O)N2CCOCC2)C(Cl)Cl)cc1F (configuration not stated) | 0.2 | -0.2 | 1.0 | 4.3 | -1.1 | x
O=C1/C(=C\c2cccs2)Sc2ccc3ccccc3c21 | 84.7* | -1.4 | 1.9 | -145.7 | 0.0 | -1.3
O=C(COc1ccccc1)Nc1nc(-c2cccnc2)cs1 | -1.3 | 2.0 | 2.2 | 3.3 | -0.4 | x
CCOC(=O)C1(CCOc2ccccc2)CCN(Cc2cccc(OC)c2)CC1 | 85.5* | 9.5 | x | x | x | -6.4
Cc1ccc(Cl)cc1-c1cc(C(=O)NCc2ccc(C(F)(F)F)cc2)[nH]n1 | 96.2* | -14.8 | x | x | x | 102.6*
O=C(O)c1cccc(Oc2cccc(Cl)n2)c1 | 2.0 | 0.2 | 0.3 | -1.6 | -0.9 | x
Oc1c(CN2CCOCC2)cc(CN2CCOCC2)cc1CN1CCOCC1 | -7.4 | 4.9 | x | x | x | x
CCN(Cc1ccc(OC)c(COC)c1)CC1CCCN(CCc2cccc(F)c2)C1 (configuration not stated) | 67.9* | 3.0 | -1.2 | 3.2 | -2.8 | -11.7
O=c1oc2ccccc2c2c1C(c1ccc(Cl)cc1)Nc1ccc3ccccc3c1-2 (configuration not stated) | -4.0 | -0.7 | 3.6 | 46.2 | 1.8 | x
Cc1cc(NCc2ccccn2)n2ncc(-c3ccc(Cl)cc3)c2n1 | 82.0* | 1.1 | 12.4 | 48.9 | 6.6 | -11.8
COc1cc2nc(SCC(=O)NCCc3ccccc3)n(Cc3ccco3)c(=O)c2cc1OC | -1.3 | 7.2 | 0.7 | 10.4 | 1.8 | x
O=C(NC1CCCCCC1)C1c2ccccc2C(=O)N1Cc1ccco1 (configuration not stated) | 0.3 | 4.4 | -2.1 | 6.8 | -0.7 | x
CCN(Cc1ccc(OC)c(COC)c1)CC1CCCN(CCc2cccc(OC)c2)C1 (configuration not stated) | 72.0* | 3.8 | 0.2 | 11.7 | 2.2 | -11.7
